Data set [1] relates to Hepatitis B virus. Put plainly: Antiviral activity against Hepatitis B virus infected in HepG2.2.15 assessed as inhibition of HBV replication by quantitative Southern blot hybridization analysis. It counts as functional, organism-based. To be noted: HepG2 2.2.15. The method, boiled down:
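Confluent 2.2.15 cells in RPMI 1640 with 2% FBS, dosed daily for eight consecutive days, with medium and compound replaced each day; untreated cell control. Intracellular HBV DNA quantified by Southern blot hybridization eight days after first treatment. IC50 is 50% inhibitory concentration; mean and SD of three separate experiments.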

A short description of data set [2]: Cytotoxicity against human HepG2(2.2.15) after 9 days by neutral dye uptake method. The class given is cell-based. As to conditions: HepG2(2.2.15) cells; call rule not given here. The method, boiled down: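 Confluent 2.2.15 cells were exposed to compound in culture medium for 9 consecutive days, with untreated controls on every plate. Viability was read as neutral red uptake by absorbance at 510 nm relative to untreated cells, giving CC50. Mean and SD of three separate experiments.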

Data set [3] in a line: Selectivity index, ratio of CC50 for human HepG2.2.15 cells to IC50 for inhibition of Hepatitis B virus DNA replication. It counts as functional. The method, boiled down:
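SI = CC50/IC50. CC50 is from neutral red uptake after 9 days of treatment. IC50 is from Southern blot of intracellular HBV DNA after eight daily doses, in 2.2.15 cells.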

Data set [4] deals with Hepatitis B virus. Put plainly: Antiviral activity against Hepatitis B virus infected in HepG2.2.15 assessed as inhibition of HBsAg production at <91.2 +/- 3.5 uM by EIA. To be noted: hepg2 2.2.15. It counts as functional, organism-based.
Data set [5] has as its system Hepatitis B virus. Put plainly: Antiviral activity against Hepatitis B virus infected in HepG2.2.15 assessed as inhibition of HBV replication at <64.5 +/- 4.2 uM by quantitative Southern blot hybridization analysis. It counts as functional, organism-based. As to conditions: hepg2 2.2.15.
Data set [6] has as its system Hepatitis B virus. Put plainly: Antiviral activity against Hepatitis B virus infected in HepG2.2.15 assessed as inhibition of HBsAg production at <64.5 +/- 4.2 uM by EIA. It counts as functional, organism-based. To be noted: hepg2 2.2.15.
Data set [7] relates to Hepatitis B virus. Put plainly: Antiviral activity against Hepatitis B virus infected in HepG2.2.15 assessed as inhibition of HBsAg production at <163.9 +/- 4.4 uM by EIA. It counts as functional, organism-based. To be noted: hepg2 2.2.15.
The test system of data set [8] is Hepatitis B virus. Put plainly: Antiviral activity against Hepatitis B virus infected in HepG2.2.15 assessed as inhibition of HBV replication at <102.7 +/- 3.3 uM by quantitative Southern blot hybridization analysis. It counts as functional, organism-based. As to conditions: hepg2 2.2.15.
Data set [9] relates to Hepatitis B virus. Put plainly: Antiviral activity against Hepatitis B virus infected in HepG2.2.15 assessed as inhibition of HBsAg production at <102.7 +/- 3.3 uM by EIA. To be noted: hepg2 2.2.15. It counts as functional, organism-based.
Data set [10] has as its system Hepatitis B virus. Put plainly: Antiviral activity against Hepatitis B virus infected in HepG2.2.15 assessed as inhibition of HBsAg production by EIA. It counts as functional, organism-based. As to conditions: HepG2 2.2.15. The method, boiled down:
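HBsAg secreted into the medium by confluent 2.2.15 cultures (RPMI 1640, 2% FBS) measured by semiquantitative enzyme immunoassay eight days after the first of eight consecutive daily treatments. Medium and compound were renewed daily, with an untreated cell control. Gives the 50% inhibitory concentration; mean and SD from three separate experiments.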

Data set [11] in a line: Selectivity index, ratio of CC50 for human HepG2.2.15 cells to IC50 for inhibition of HBsAg production. It counts as functional. The method, boiled down:
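SI = CC50/IC50. CC50 is from neutral red uptake after 9 days of treatment. IC50 is from HBsAg EIA after eight daily doses, in 2.2.15 cells.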

Data set [12] relates to Hepatitis B virus. Put plainly: Antiviral activity against Hepatitis B virus infected in HepG2.2.15 assessed as inhibition of HBV replication at <900.5 +/- 5.3 uM by quantitative Southern blot hybridization analysis. The class given is functional, organism-based. To be noted: hepg2 2.2.15.
Data set [13] relates to Hepatitis B virus. Put plainly: Antiviral activity against Hepatitis B virus infected in HepG2.2.15 assessed as inhibition of HBV replication at <556.9 +/- 1.8 uM by quantitative Southern blot hybridization analysis. The class given is functional, organism-based. As to conditions: hepg2 2.2.15.
Data set [14] has as its system Hepatitis B virus. Put plainly: Antiviral activity against Hepatitis B virus infected in HepG2.2.15 assessed as inhibition of HBV replication at <757.8 +/- 4.3 uM by quantitative Southern blot hybridization analysis. The class given is functional, organism-based. As to conditions: hepg2 2.2.15.
Data set [15] relates to Hepatitis B virus. Put plainly: Antiviral activity against Hepatitis B virus infected in HepG2.2.15 assessed as inhibition of HBV replication at <739.9 +/- 3.6 uM by quantitative Southern blot hybridization analysis. The class given is functional, organism-based. As to conditions: hepg2 2.2.15.
In data set [16] the test system is Hepatitis B virus. Put plainly: Antiviral activity against Hepatitis B virus infected in HepG2.2.15 assessed as inhibition of HBV replication at <622.8 +/- 3.4 uM by quantitative Southern blot hybridization analysis. The class given is functional, organism-based. As to conditions: hepg2 2.2.15.
Data set [17] deals with Hepatitis B virus. Put plainly: Antiviral activity against Hepatitis B virus infected in HepG2.2.15 assessed as inhibition of HBV replication at <506.3 +/- 3.2 uM by quantitative Southern blot hybridization analysis. It counts as functional, organism-based. To be noted: hepg2 2.2.15.
In data set [18] the test system is Hepatitis B virus. Put plainly: Antiviral activity against Hepatitis B virus infected in HepG2.2.15 assessed as inhibition of HBsAg production at <2183.1 +/- 4.1 by EIA. The class given is functional, organism-based. To be noted: hepg2 2.2.15.

We go through eleven compounds from ChEMBL document CHEMBL1287795, “Synthesis and biological evaluation of 1H-benzimidazol-5-ols as potent HBV inhibitors” (Bioorg Med Chem Lett, 2010).

A word on the IC50: it is the midpoint of a concentration-inhibition curve. By CC50 is commonly meant the concentration giving 50% cytotoxicity. Higher therefore signals lower toxicity to the cells.

As for `Cc1ccc(SCc2nc3c(Cn4ccnc4C)c(O)ccc3n2C)cc1`, the IC50 in data set [1] is 36.1 µM; in [4], “Not Active”. The compound further showed a cytotoxic concentration (CC50) at 216 h in data set [2] of 91.2 µM. The “Selectivity Index” value in [3] was determined as 2.5.
`COc1ccc(SCc2nc3c(Cn4ccnc4)c(O)ccc3n2C)cc1` registered a CC50 at 216 h in data set [2] of 64.5 µM. Further, the IC50 result in data set [5] and in data set [6] was “Not Active” throughout.
On to `COc1ccc(SCc2nc3c(Cn4ccnc4C)c(O)ccc3n2C)cc1`, for which the concentration for half-maximal inhibition (IC50) was 44.5 µM in data set [1] and “Not Active” in data set [7]. Moreover, in data set [2], the half-maximal cytotoxic concentration (CC50) at 216 h came out at 164 µM. Also, in [3], the “Selectivity Index” value was determined as 3.7.
On to `COc1cccc(SCc2nc3c(Cn4ccnc4C)c(O)ccc3n2C)c1`, for which the IC50 entry in data set [8] and in [9] was “Not Active” each time. In addition, in data set [2], the midpoint of cytotoxicity, the CC50 at 216 h, lay at 103 µM.
For the compound `Cn1c(C[S+]([O-])c2ccccc2)nc2c(CN3CCOCC3)c(O)ccc21` (stereo unspecified), the values for the IC50 in data set [10] and in data set [12] were 401 µM and “Not Active”, respectively. Besides, in [11], the “Selectivity Index” value is listed as 2.2. The half-maximal cytotoxic concentration (CC50) at 216 h in data set [2] was 900 µM.
On to `Cn1c(C[S+]([O-])c2ccccc2)nc2c(Cn3ccnc3)c(O)ccc21` (stereo unspecified), for which the concentration for half-maximal inhibition (IC50) was 189 µM in data set [10] and “Not Active” in data set [13]. The “Selectivity Index” value in data set [11] is 2.9. In [2], this compound gave a CC50 at 216 h of 557 µM.
Take `Cc1ccc([S+]([O-])Cc2nc3c(Cn4ccnc4)c(O)ccc3n2C)cc1` (stereo unspecified): the IC50 was 176 µM in [10] and “Not Active” in [14]. Besides, in data set [11], the “Selectivity Index” value worked out at 4.3. In data set [2], half-maximal cytotoxicity (CC50 at 216 h) was put at 758 µM.
In the case of `Cn1c(CS(=O)(=O)c2ccccc2)nc2c(CN3CCOCC3)c(O)ccc21`, the IC50 was 326 µM in [10] and “Not Active” in data set [15]. Moreover, in data set [11], the “Selectivity Index” value is recorded as 2.3. In [2], the CC50 at 216 h was 740 µM.
`Cn1c(CS(=O)(=O)c2ccccc2)nc2c(Cn3ccnc3)c(O)ccc21`: the IC50 in data set [10] is 70.2 µM; in data set [16], “Not Active”. Also, in data set [11], the “Selectivity Index” value worked out at 8.9. Further, in data set [2], the CC50 at 216 h came to 623 µM.
In the case of `Cc1ccc(S(=O)(=O)Cc2nc3c(Cn4ccnc4)c(O)ccc3n2C)cc1`, the IC50 was 62.6 µM in data set [10] and “Not Active” in data set [17]. Besides, the “Selectivity Index” value in [11] was found to be 8.1. In [2], this compound showed a CC50 at 216 h of 506 µM.
In the case of `Nc1ccn([C@@H]2CS[C@H](CO)O2)c(=O)n1` [LAMIVUDINE], the half-inhibitory concentration (IC50) entry in data set [18] was “Not Active”. The compound further came in with a 50% cytotoxic concentration (CC50) at 216 h in [2] of 2180 µM. The “Selectivity Index” value in [3] is given as 9.1.
